pIC50: −log10 of the molar value. Active and inactive are the calls of the source. The rule behind the calls is not given here.
Tests used:
HL-60 = test: Inhibition of total cholesterol biosynthesis in human HL60 cells assessed as incorporation of 2-13C-acetate by GC-MS analysis; type: functional, cell-based
Outline: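 HL-60 cells incubated with inhibitor in presence of 2-13C-acetate; newly made 13C-labelled cholesterol distinguished from unlabelled pre-existing cholesterol by GC-MS after extraction; IC50 for total cholesterol biosynthesis derived; triplicate experiments.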

[1] = Cytotoxicity against human HL60 cells after 24 hrs by MTT assay; type: cell-based; conditions: HL-60, 24 h
Outline: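 MTT assay on human leukaemia HL-60 cells, following Mosmann; cisplatin as reference; triplicate experiments.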

[2] = biological target: T1, Lanosterol synthase (Homo sapiens) (UniProt P48449); test: Inhibition of OSC in human HL60 cells assessed as accumulation of 2,3-oxidosqualene by GC-MS method; type: cell-based; conditions: HL-60
T1 sequence (whole entry): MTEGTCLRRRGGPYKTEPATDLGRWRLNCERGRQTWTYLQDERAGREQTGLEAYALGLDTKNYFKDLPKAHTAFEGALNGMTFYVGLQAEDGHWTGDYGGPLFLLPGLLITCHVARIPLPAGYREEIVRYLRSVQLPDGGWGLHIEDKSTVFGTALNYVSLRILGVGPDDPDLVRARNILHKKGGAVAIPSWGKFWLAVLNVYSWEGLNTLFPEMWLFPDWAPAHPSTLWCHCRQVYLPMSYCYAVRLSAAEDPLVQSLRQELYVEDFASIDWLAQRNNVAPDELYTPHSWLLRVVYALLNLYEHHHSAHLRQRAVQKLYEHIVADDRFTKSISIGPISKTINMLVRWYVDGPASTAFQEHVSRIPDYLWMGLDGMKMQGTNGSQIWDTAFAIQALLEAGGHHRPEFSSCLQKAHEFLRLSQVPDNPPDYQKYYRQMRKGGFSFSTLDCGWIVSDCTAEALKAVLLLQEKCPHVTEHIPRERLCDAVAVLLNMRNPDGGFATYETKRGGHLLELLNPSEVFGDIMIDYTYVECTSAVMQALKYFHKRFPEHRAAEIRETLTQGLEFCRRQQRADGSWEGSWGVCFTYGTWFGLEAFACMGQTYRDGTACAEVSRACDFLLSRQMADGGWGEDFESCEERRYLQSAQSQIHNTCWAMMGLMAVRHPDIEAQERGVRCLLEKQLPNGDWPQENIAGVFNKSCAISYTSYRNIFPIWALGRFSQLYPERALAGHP
Outline: (§1)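 Qualitative whole-cell screen: human HL-60 cells incubated with compound, then lysed and extracted; sterol pattern analysed by GC-MS. Enzyme target assigned from characteristic precursor accumulation: 2,3-oxidosqualene for OSC, 7-dehydrocholesterol for dehydrocholesterol reductase.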

[3] = Inhibition of Saccharomyces cerevisiae FL100 wild type OSC using [14C]-(3S)-2,3-oxidosqualene as substrate
Outline: (§2)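 Homogenates of yeast cultures (SMY8 expressing human or T. cruzi OSC; wild-type S. cerevisiae FL100) incubated with radiolabelled 2,3-oxidosqualene at increasing inhibitor concentrations; IC50 as mean of two separate experiments, each in duplicate.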

Lanosterol synthase = biological target: T2, Lanosterol synthase (Homo sapiens, UniProt P48449); test: Inhibition of human OSC expressed in recombinant Saccharomyces cerevisiae SMY8 using [14C]-(3S)-2,3-oxidosqualene as substrate; outline: as §2
T2 sequence (P48449 whole entry): T1 sequence (whole entry)

[4] = Inhibition of Trypanosoma cruzi OSC expressed in recombinant Saccharomyces cerevisiae SMY8 using [14C]-(3S)-2,3-oxidosqualene as substrate; outline: as §2
Nakaseomyces glabratus = test: Inhibition of ergosterol biosynthesis in Candida glabrata DSM 11226 at 0.2 to 0.5 times MIC after 48 hrs by GC-MS analysis; type: functional, organism-based
Outline: (§3)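 Whole-cell sterol-pattern assay analogous to the cholesterol one, run on S. cerevisiae, Yarrowia lipolytica and Candida glabrata; accumulation of precursor sterols and cellular ergosterol content followed.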

Saccharomyces cerevisiae = test: Inhibition of ergosterol biosynthesis in Saccharomyces cerevisiae DSM 1333 at 0.2 to 0.5 times MIC after 48 hrs by GC-MS analysis; type: functional, organism-based; outline: as §3
Yarrowia lipolytica = test: Inhibition of ergosterol biosynthesis in Yarrowia lipolytica DSM 1345 at 0.2 to 0.5 times MIC after 48 hrs by GC-MS analysis; type: functional, organism-based; outline: as §3
[5] = Inhibition of Saccharomyces cerevisiae OSC expressed in recombinant Saccharomyces cerevisiae SMY8 using [14C]-(3S)-2,3-oxidosqualene as substrate
[6] = biological target: T3, 7-dehydrocholesterol reductase (Homo sapiens) (UniProt Q9UBM7); test: Inhibition of 7-dehydrocholesterol reductase in human HL60 cells assessed as accumulation of 7-dehydrocholesterol by GC-MS method; type: cell-based; conditions: HL-60; outline: as §1
T3 sequence (whole entry): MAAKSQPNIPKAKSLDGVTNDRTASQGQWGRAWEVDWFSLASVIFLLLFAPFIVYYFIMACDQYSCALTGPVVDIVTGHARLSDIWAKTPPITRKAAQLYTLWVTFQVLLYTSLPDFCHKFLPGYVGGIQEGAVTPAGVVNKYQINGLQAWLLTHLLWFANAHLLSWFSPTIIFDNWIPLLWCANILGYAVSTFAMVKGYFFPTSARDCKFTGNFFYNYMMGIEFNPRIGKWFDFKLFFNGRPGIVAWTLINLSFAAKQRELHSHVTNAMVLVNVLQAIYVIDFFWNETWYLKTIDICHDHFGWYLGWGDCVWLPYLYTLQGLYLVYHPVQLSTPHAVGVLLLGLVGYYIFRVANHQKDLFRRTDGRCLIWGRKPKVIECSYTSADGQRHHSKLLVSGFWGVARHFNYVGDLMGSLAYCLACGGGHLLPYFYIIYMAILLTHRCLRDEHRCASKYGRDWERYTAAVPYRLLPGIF

Row | pIC50 (HL-60) | inhibition [2] | pIC50 [3] | pIC50 (Lanosterol synthase) | pIC50 [5] | inhibition [6] | Structure (SMILES) | pIC50 [1] | pIC50 [4] | inhibition (Nakaseomyces glabratus) | inhibition (Saccharomyces cerevisiae) | inhibition (Yarrowia lipolytica)
1 | 5.89 | Active | < 5.00 | 5.69 | – | – | CN(Cc1ccc(Cl)cc1)Cc1ccc(C2CCCN(C)C2)cc1 (configuration not stated) | < 4.30 | < 5.00 | – | – | –
2 | 6.51 | Active | – | – | – | – | CN(C)Cc1ccc([C@H]2CC[C@H](N(C)C(=O)c3ccc(Cl)cc3)CC2)cc1 | < 4.30 | – | – | – | –
3 | 5.89 | Active | – | – | – | – | CN1CCC=C(c2ccc(CN(C)C/C=C/c3ccc([N+](=O)[O-])cc3)cc2)C1 | < 4.30 | – | inactive | inactive | inactive
4 | – | Active | – | – | – | – | CN1CCC=C(c2ccc(CN(C)CCCc3ccccc3)cc2)C1 | < 4.30 | – | inactive | inactive | inactive
5 | – | – | – | – | – | – | CC(C)CCCN(C)Cc1ccc(C2=CCCN(C)C2)cc1 | < 4.30 | – | – | – | –
6 | – | – | – | – | – | – | CC(C)CCN(C)Cc1ccc(C2CCCN(C)C2)cc1 (racemic) | < 4.30 | – | – | – | –
7 | – | – | – | – | – | – | CC(C)CN(C)Cc1ccc(C2=CCCN(C)C2)cc1 | < 4.30 | – | – | – | –
8 | 6.59 | Active | 5.32 | 6.29 | – | – | CN1CCC(c2ccc(CN(C)Cc3ccc(Cl)cc3)cc2)CC1 | < 4.30 | < 5.00 | inactive | inactive | inactive
9 | – | – | – | – | – | – | CC(C)CCN(C)Cc1ccc(C2=CCCN(C)C2)cc1 | < 4.30 | – | – | – | –
10 | 7.04 | Active | – | – | 6.05 | – | C=CCN(C)CCCCCCOc1ccc(C(=O)c2ccc(Br)cc2)c(F)c1 | 5.10 | – | – | – | –
11 | – | – | – | – | – | – | CN1CCC=C(c2ccc(CN(C)Cc3ccccc3)cc2)C1 | < 4.30 | – | – | – | –
12 | 5.67 | Active | 5.20 | 5.60 | – | – | CN1CCC=C(c2ccc(CN(C)Cc3ccc(Cl)cc3)cc2)C1 | < 4.30 | < 5.00 | inactive | inactive | inactive
13 | – | – | – | – | – | – | CC(C)CCCN(C)Cc1ccc(C2CCCN(C)C2)cc1 (racemic) | < 4.30 | – | – | – | –
14 | – | Active | – | – | – | – | CN(CCCc1ccccc1)Cc1ccc(C2CCCN(C)C2)cc1 (racemic) | < 4.30 | – | – | – | –
15 | – | – | – | – | – | – | COc1ccc(CN(C)Cc2ccc(C3=CCCN(C)C3)cc2)cc1 | < 4.30 | – | – | – | –
16 | – | – | – | – | – | – | CN(Cc1ccc(Cl)cc1)Cc1ccc(-c2cccnc2)cc1 | 4.68 | – | – | – | –
17 | – | – | – | – | – | – | CC(C)CN(C)Cc1ccc(C2CCCN(C)C2)cc1 (racemic) | < 4.30 | – | – | – | –
18 | 5.88 | Active | < 5.00 | 5.07 | – | – | CN(Cc1ccc(C2CCCN(C)C2)cc1)Cc1ccc2ccccc2c1 (racemic) | 4.40 | < 5.00 | – | – | –
19 | 6.43 | Active | < 5.00 | < 5.00 | – | – | CN1CCC=C(c2ccc(CN(C)Cc3ccc4ccccc4c3)cc2)C1 | < 4.30 | < 5.00 | inactive | inactive | inactive
20 | – | – | – | – | – | – | COC(=O)c1ccc(CN(C)Cc2ccc(C3=CCCN(C)C3)cc2)cc1 | < 4.30 | – | – | – | –
21 | 5.96 | Active | < 5.00 | 5.69 | – | – | CN(C/C=C/c1ccccc1)Cc1ccc(C2CCCN(C)C2)cc1 (configuration not stated) | < 4.30 | < 5.00 | – | – | –
22 | 5.64 | Active | – | – | – | – | CN1CCC=C(c2ccc(CN(C)Cc3ccc([N+](=O)[O-])cc3)cc2)C1 | 4.55 | – | inactive | inactive | inactive
23 | – | – | – | – | – | Active | CN(Cc1ccc(Cl)cc1)Cc1cn(C2CCCN(C)C2)nn1 (racemic) | < 4.30 | – | – | – | –
24 | 6.85 | Active | < 5.00 | 5.37 | – | – | CN1CCCC(c2ccc3c(c2)CCC3N(C)Cc2ccc(Cl)cc2)C1 (racemic) | < 4.30 | < 5.00 | inactive | inactive | inactive
25 | – | – | – | – | – | – | CN(C/C=C/c1ccccc1)Cc1ccc(-c2cccnc2)cc1 | 4.36 | – | – | – | –

Row | Structure (SMILES) | pIC50 (HL-60) | inhibition [2] | pIC50 [3] | pIC50 (Lanosterol synthase) | pIC50 [5] | inhibition [6] | pIC50 [1] | pIC50 [4] | inhibition (Nakaseomyces glabratus) | inhibition (Saccharomyces cerevisiae) | inhibition (Yarrowia lipolytica)
26 | CN1CCC=C(c2ccc(CN(C)C/C=C/c3ccccc3)cc2)C1 | 6.17 | Active | < 5.00 | 5.28 | – | – | < 4.30 | < 5.00 | inactive | inactive | inactive

From ChEMBL document CHEMBL3763134, “Arylpiperidines as a new class of oxidosqualene cyclase inhibitors” (Eur J Med Chem, 2016)
